Screening results from PubChem.
In the library only some 2.3% were active in any assay of this set; here they are far more common.
C2C12 statin: suppressors of statin myotoxicity in C2C12 myotubes, primary screen, cell-based, single point, plate reader; C2C12 myotubes + simvastatin, ATP luminescence, 48 h; scaled: DMSO 0, geranylgeraniol control 100; 0.78% of 330,000 active; rescue of ATP level, % at 7.49 µM;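 active = mean ATP rescue above about 67%, or every replicate alone reaching that limit, limit read from the data, passing the limit was not always enough; inconclusive = no clear call, values can overlap the other calls; inactive = mean under the limit and some replicate under it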;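 also: myotubes were challenged with 10 µM simvastatin during compound exposure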
ERp5 inh: inhibitors of ERp5-driven insulin aggregation, primary screen, biochemical, turbidity, absorbance 650 nm, single point; 0.05% of 350,000 active; Protein disulfide-isomerase A6 (Homo sapiens), Q15084; 90 min; inhibition, % at 9.99 µM; AID 651711, 2012;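 active = mean replicate inhibition above about 25%, with every replicate also reaching it, limit read from the data, passing the limit was not always enough; inconclusive = only one of those two criteria met; inactive = neither criterion met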
Target sequence (Q15084 whole entry, looked up): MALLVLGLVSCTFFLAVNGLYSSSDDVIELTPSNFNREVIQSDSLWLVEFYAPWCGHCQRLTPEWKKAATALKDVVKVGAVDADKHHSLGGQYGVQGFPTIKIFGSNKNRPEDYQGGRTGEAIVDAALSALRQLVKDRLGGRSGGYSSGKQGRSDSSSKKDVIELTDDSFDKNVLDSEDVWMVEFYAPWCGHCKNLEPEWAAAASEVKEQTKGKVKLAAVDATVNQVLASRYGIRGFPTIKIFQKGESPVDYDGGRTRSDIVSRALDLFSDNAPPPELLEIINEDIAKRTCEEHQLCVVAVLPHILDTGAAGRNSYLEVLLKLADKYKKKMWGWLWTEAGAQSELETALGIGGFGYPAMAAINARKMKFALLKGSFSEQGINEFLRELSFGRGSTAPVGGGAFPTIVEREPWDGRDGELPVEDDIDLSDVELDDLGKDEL
F508del corr: F508del CFTR correction, initial screen, CFBE line, single point | CFBE cells, YFP halide quenching; stimulated with forskolin plus potentiator P3; % fluorescence drop versus neutral controls | activity (quench increase), % at 7.58 µM | 0.36% of 350,000 active | AID 720511, 2013;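 active = mean added fluorescence quench of at least 8% versus neutral control, with both replicates also reaching 8%; inconclusive = only one of the mean or replicate conditions met; inactive = mean below 8% and not both replicates reaching 8%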;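 also: cells transiently co-express mutant CFTR-F508del with the halide-sensitive YFP; corrector assay measuring rescue of mutant channel to the surface after 24 h compound exposure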
Cneo AK release: Cryptococcus neoformans cell lysis inducers, primary screen, AK release luminescence, single concentration; C. neoformans lysis, adenylate kinase release luminescence, 4 h; normalised: neutral wells 0, clomiphene wells 100; lysis activity, % at 15 µM; 0.2% of 360,000 active;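 active = mean lysis activity across replicates of at least 80%, whatever share of replicates individually reach that level; inactive = mean lysis activity below 80%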
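Material: C. neoformans cells | Amount: Yeast cell density of 5 × 10^6 cells/mL | Medium: Fresh YPD growth medium | Dosing: Single dose | Times: Static 4 h at 37 °C with compound, 1 h detection | Detection: AK luminescence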
DENV2 CPE rescue: inhibitors of DENV2 cytopathic effect, primary screen, cell-based, plate reader, single concentration; DENV2-infected cells, cytopathic effect rescue; CPE inhibition, % at 9.99 µM; 1.7% of 350,000 active; AID 651640, 2012; in the data active = CPE inhibition above about 20%, passing the limit was not always enough; inconclusive = no clear call, values can overlap the other calls; tested in BHK-21 cells;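 also: 0% = median of neutral control wells and 100% = median of positive control wells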
PDI inh: inhibitors of human PDI, primary screen, biochemical, turbidity, single point, plate reader | Protein disulfide-isomerase (Homo sapiens), P07237 | 0.052% of 350,000 active | PDI insulin aggregation turbidity, A650, 90 min | inhibition, % at 10 µM;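 active = mean inhibition across replicates of 30% or more, whatever share of single replicates reach that level; inconclusive = mean inhibition below 30% while every single replicate reaches 30%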
* = called active by the depositor; ! = not active in a repeat.

Screening Cn1cc([N+](=O)[O-])c(C(=O)Nc2ccc(C(=O)N3CCCCC3)cc2)n1 returned ERp5 inh -1.0, DENV2 CPE rescue 38.7* and PDI inh -2.8.
Screening CN(c1cccc(NC(=O)c2ccc(N(C)S(=O)(=O)c3ccccc3)cc2)c1)S(C)(=O)=O returned ERp5 inh -2.5, F508del corr -3.8, DENV2 CPE rescue -3.0 and PDI inh -2.7.
For C[C@H](CO)N1C[C@H](C)[C@H](CN(C)Cc2cccc(C(=O)O)c2)Oc2ncc(C#C[C@@H](C)O)cc2C1=O the results were C2C12 statin 3.3 and F508del corr 0.2.
Screening CN(C)CC(=O)N1[C@H](CO)[C@@H](c2ccccc2)C12CN(C(=O)c1ccccc1)C2 returned ERp5 inh -0.6, F508del corr -0.1 and DENV2 CPE rescue 81.0*.
CC(C)NC(=O)N[C@@H]1CC[C@@H](CCNS(=O)(=O)c2ccc(Cl)cc2)O[C@@H]1CO was read as C2C12 statin 1.5, ERp5 inh 9.8, F508del corr -4.6, Cneo AK release 8.2 and DENV2 CPE rescue -3.4.
Screening CCCC#Cc1ccc(CC[C@H]2O[C@H]3CC[C@@H](CO)O[C@H]3C[C@H]2NS(=O)(=O)c2ccccc2)cc1 returned ERp5 inh -3.3, F508del corr -0.8 and DENV2 CPE rescue 10.5.
`O=C1CN(S(=O)(=O)Cc2ccccc2)C[C@@H]2[C@H](c3ccc(C#Cc4ccccc4)cc3)[C@H](CO)N12` gave ERp5 inh -2.1, F508del corr 5.5 and DENV2 CPE rescue 2.7.
Screening O=C(O)C1CCN(S(=O)(=O)Cc2ccccc2)CC1 returned C2C12 statin 12.2, ERp5 inh 7.3, F508del corr 1.2, Cneo AK release 2.1, DENV2 CPE rescue -1.5 and PDI inh -0.7.
Screening CN(C)C(=O)c1cccc(-c2ccc3c(c2)[C@@H]2[C@@H](CCN2C(=O)c2cccnc2)[C@H](CO)N3)c1 returned C2C12 statin -3.3, F508del corr 0.9, Cneo AK release 1.6 and DENV2 CPE rescue -17.2.
`O=C(C[C@H]1C=C[C@H](NC(=O)NC2CCCCC2)[C@H](CO)O1)NCc1ccc(F)cc1` gave C2C12 statin 5.7, ERp5 inh -0.9, F508del corr 0.1, Cneo AK release -2.9 and DENV2 CPE rescue 27.9*.
COc1ccccc1N(CC(=O)N1CCCCCC1)S(=O)(=O)c1ccc(C)cc1 was read as C2C12 statin 91.3*, ERp5 inh -0.1, F508del corr 1.1, Cneo AK release -1.1, DENV2 CPE rescue 14.9 and PDI inh 6.2.
Screening CC1=NN(c2ccccc2)C(=O)C1N=Nc1ccccc1 (stereo not drawn) returned ERp5 inh 1.5, F508del corr -2.3, DENV2 CPE rescue -3.4 and PDI inh 7.6.
Screening COc1ccccc1CN1CC[C@H]2[C@H](CO)Nc3ccc(C#Cc4ccccc4)cc3[C@H]21 returned C2C12 statin -89.7, ERp5 inh 2.7, F508del corr 0.8, Cneo AK release 115.2* and DENV2 CPE rescue -32.9.
`CCS(=O)(=O)N1CCCCN2[C@H](C1)[C@H](c1ccc(C#Cc3ccccn3)cc1)[C@@H]2CO` gave C2C12 statin 11.5, ERp5 inh 0.9, F508del corr 0.8, Cneo AK release 3.2 and DENV2 CPE rescue 52.5*.
Screening C/C=C/c1ccc([C@@H]2[C@H](CO)N(CC3CCCC3)C23CN(C(=O)COC)C3)cc1 returned ERp5 inh 0.5, F508del corr -0.3 and DENV2 CPE rescue 7.7.
`COc1ccccc1CCNS(=O)(=O)CCNC(=O)c1ccc2c(c1)OCO2` gave C2C12 statin 10.9, ERp5 inh 8.9, F508del corr -1.3, Cneo AK release 1.2, DENV2 CPE rescue 39.8* and PDI inh 0.1.
CC12CCC3c4ccc(O)cc4CCC3C1CCC2=O (stereo not drawn) was read as C2C12 statin 2.2, ERp5 inh -10.5, F508del corr 9.4*, Cneo AK release 1.4, DENV2 CPE rescue 1.1 and PDI inh 45.3*.
For C/C=C/c1ccc(C2[C@H]3CNC[C@@H]2N3Cc2nccs2)cc1 (stereo partly drawn) the results were ERp5 inh -0.1, F508del corr 1.7 and DENV2 CPE rescue 39.1*!.
For CCCNC(=O)N[C@@H]1C=C[C@H](CC(=O)NC2CCC2)O[C@@H]1CO the results were C2C12 statin -2.2, ERp5 inh 0.3, F508del corr -2.4, Cneo AK release -1.2 and DENV2 CPE rescue -4.3.
Screening Cc1cccc(-c2ccc([C@H]3[C@@H](CO)N4CCCCN(C(=O)c5ccncc5)C[C@H]34)cc2)c1 returned C2C12 statin 36.7, ERp5 inh -1.3, F508del corr -1.2, Cneo AK release 4.8 and DENV2 CPE rescue 20.4*.
`c1ccc2[nH]c(CSc3nnc(-c4ccncc4)o3)nc2c1` gave C2C12 statin 85.0*, Cneo AK release -8.7 and PDI inh -3.6.
`COc1ccc(CN(C)C[C@@H]2OCCCC[C@H](C)Oc3ccc(NC(=O)c4ccccc4)cc3C(=O)N([C@@H](C)CO)C[C@H]2C)cc1` gave ERp5 inh 3.1, F508del corr -1.9, Cneo AK release -0.8 and DENV2 CPE rescue 9.1.
Cc1cccc(S(=O)(=O)N2C[C@H]3[C@@H](c4ccccc42)[C@H](CO)N3CC2CCOCC2)c1 was read as C2C12 statin 14.9, ERp5 inh 3.8, F508del corr -0.7, Cneo AK release 5.7 and DENV2 CPE rescue -4.9.
For Cc1ccc(S(=O)(=O)NCC[C@@H]2CC[C@H](NC(=O)CCN3CCCCC3)[C@H](CO)O2)cc1 the results were C2C12 statin 11.6, ERp5 inh -1.8, F508del corr -0.4, Cneo AK release -4.4 and DENV2 CPE rescue 72.6*.
`Cc1cc2[nH]c3c(c[n+](C)c4ccccc34)c2cc1C` gave ERp5 inh -1.3, F508del corr 24.2*, DENV2 CPE rescue 2.0 and PDI inh 12.0.
